Data: the array DNA melting data of Ke et al. (doi:10.1101/2024.01.08.574731)

Key:
[1] = folding enthalpy; higher = less favourable; fluorescence melt of hairpins on a sequencing array, two-state fit; settings: sodium 0.088 M
In short: (§1)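 Cy3 fluorescence of library hairpins on a sequenced MiSeq flow cell, with annealed Cy3 and quencher oligos, was imaged in 50 mM Na-HEPES pH 8.0, 25 mM NaCl in 2.5 °C steps up to 60 °C. Signals were normalised to pre-quench Cy3 and to control variants. Melting temperature and folding enthalpy came from bootstrapped two-state fits, inverse-variance combined over four replicates. Fitted temperatures were raised by 9.35 °C to match UV melts.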

[2] = melting temperature; fluorescence melt of hairpins on a sequencing array, two-state fit, raised by 9.35 °C to match UV melts; settings: sodium 0.088 M
In short: as §1

| Sequence | folding enthalpy [1] | Tm [2] |
| --- | --- | --- |
| GTTAAAACGAAAGTTAAC (((..(((....)))))) | -16.6 kcal/mol | 26.3 °C |
| GAAGGGGGAAACTCCTTC (((((.(....).))))) | -25.6 kcal/mol | 45.6 °C |
| CGCGGACTGTCCGCG ((((((...)))))) | -42.3 kcal/mol | 64.7 °C |
| GATGACGAAAGTCTCATC ((((((....)))..))) | -9.72 kcal/mol | 32.5 °C |
| GATCCGATTCGGATC ((((((...)))))) | -39.2 kcal/mol | 58.3 °C |
| GATCTTCTTGAAGATC ((((((....)))))) | -48 kcal/mol | 54 °C |
| GGATACGAAAGTAAGTCC ((((((....)))..))) | -9.06 kcal/mol | 22.2 °C |
| CGCGGAACGGTCCGCG ((((((....)))))) | -38.7 kcal/mol | 61.6 °C |
| CGATCCGGAAACGGCTCG (((.(((....))).))) | -28.7 kcal/mol | 48.1 °C |
| GATCTCAGTAGAGATC ((((((....)))))) | -37.4 kcal/mol | 54.1 °C |
| GCCTTCGGAAACAAAGGC (((((.(....).))))) | -27.5 kcal/mol | 41.9 °C |
| GCAGGAGAAATCCTGC ((((((....)))))) | -36.1 kcal/mol | 61.1 °C |
| GCAGATGCGAAAGCATGC (((..(((....)))))) | -13.6 kcal/mol | 47.9 °C |
| CGCGGAATGATCCGCG ((((((....)))))) | -39.7 kcal/mol | 62.5 °C |
| GTGTGACGAAAGTCCAC (((.(((....)))))) | -40.2 kcal/mol | 52.3 °C |
| GAGACCGAAAGGTTCCTC ((((((....)))..))) | -12.4 kcal/mol | 32 °C |
| GATCGCTAAGCGATC ((((((...)))))) | -33.5 kcal/mol | 67.9 °C |

| Sequence | folding enthalpy [1] | Tm [2] |
| --- | --- | --- |
| GTTCAGGGAAACCCGAAC ((((.((....)).)))) | -31.7 kcal/mol | 42.3 °C |
| GTCCTTTCGAAAGAAGAC (((..(((....)))))) | -15.3 kcal/mol | 28.5 °C |
| GCGTTGGCACGC ((((....)))) | -17.2 kcal/mol | 50 °C |
| GCGGAGGGCCGC ((((....)))) | -15.4 kcal/mol | 53.9 °C |
| GATCCGGGAAACCGGGTC ((.((((....)))).)) | -41.6 kcal/mol | 54.5 °C |
| GATCAGATTCCTGATC ((((((....)))))) | -39 kcal/mol | 48.5 °C |
| GTTGGCCGAAAGGCAAC (((.(((....)))))) | -16.8 kcal/mol | 53.9 °C |
| GTGCTGGGAAACCGGCAC ((((.((....)).)))) | -41.1 kcal/mol | 61 °C |
| GATATAGCGAAAGCTATC (((..(((....)))))) | -10.1 kcal/mol | 33.9 °C |
| GATCCCGCTGGGGATC ((((((....)))))) | -36.9 kcal/mol | 60.8 °C |
| GCTACAACGAAAGTTAGC (((..(((....)))))) | -18.6 kcal/mol | 33.4 °C |
| GCTCCGCGAAAGCCGTGC ((.(.((....)).).)) | -9.49 kcal/mol | 39.1 °C |
| GCAAAAACGAAAGTTTGC (((..(((....)))))) | -26 kcal/mol | 43.2 °C |
| GATCCTCTAGAGGATC ((((((....)))))) | -42.6 kcal/mol | 56.4 °C |
| GGTGACGAAAGTCATACC ((((((....)))..))) | -13.6 kcal/mol | 40.7 °C |
| GGAAAACGAAAGTTCTCC (((.(((....))).))) | -24.8 kcal/mol | 35.7 °C |
| GAGACAGGAAACTGTCTC (((((((....))))))) | -49.7 kcal/mol | 60.1 °C |
